Laboratory results as given in ChEMBL document CHEMBL4052823, “Extra Sugar on Vancomycin: New Analogues for Combating Multidrug-Resistant Staphylococcus aureus and Vancomycin-Resistant Enterococci” (J Med Chem, 2018).
In brackets after ≈: the same amount, converted by molar mass.

Legend:
Staphylococcus aureus [1] = experiment: Antibacterial activity against healthcare-associated methicillin-resistant/vancomycin-intermediate Staphylococcus aureus Mu50 after 24 hrs by broth microdilution method; assay type: functional; conditions: Mu50, 24 h
Procedure, shortened: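 Broth microdilution in cation-adjusted Mueller-Hinton II broth. DMSO stocks were diluted in broth and twofold serially from 128 to 0.0625 μg/mL or lower. Each well was inoculated with ~10^5 CFU of exponential-phase bacteria and incubated at 37 °C for 24 h. MIC was the lowest concentration giving complete growth inhibition, read per CLSI. Growth controls contained broth plus DMSO.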

Staphylococcus aureus [2] = experiment: Antibacterial activity against vancomycin/methicillin-susceptible Staphylococcus aureus Newman […] after 24 hrs by broth microdilution method; assay type: functional
Procedure, shortened: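 Broth microdilution in cation-adjusted Mueller-Hinton II broth. […] Each well received ~10^5 CFU of exponential-phase bacteria and was incubated at 37 °C for 24 h. MIC was taken as the lowest concentration giving complete growth inhibition, interpreted per CLSI.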

## C#Cc1ccc(CN[C@@]2(C)C[C@H](O[C@H]3[C@H](Oc4c5cc6cc4Oc4ccc(cc4Cl)[C@@H](O)[C@@H](NC(=O)[C@@H](CC(C)C)NC)C(=O)N[C@@H](CC(N)=O)C(=O)N[C@H]6C(=O)N[C@H]4C(=O)N[C@H](C(=O)N[C@H](C(=O)O)c6cc(O)c(CN[C@H]7C(O)O[C@H](CO)[C@H](O)[C@@H]7O)c(O)c6-c6cc4ccc6O)[C@H](O)c4ccc(c(Cl)c4)O5)O[C@H](CO)[C@@H](O)[C@@H]3O)O[C@@H](C)[C@H]2O)cc1 (some centres undefined)
Staphylococcus aureus [1]
  MIC90: 8 mg/L (≈ 4.56 µM)
Staphylococcus aureus [2]
  MIC90: 2 mg/L (≈ 1.14 µM)

## CCCCCCCCCCNCCN[C@@]1(C)C[C@H](O[C@H]2[C@H](Oc3c4cc5cc3Oc3ccc(cc3Cl)[C@@H](O)[C@@H](NC(=O)[C@@H](CC(C)C)NC)C(=O)N[C@@H](CC(N)=O)C(=O)N[C@H]5C(=O)N[C@H]3C(=O)N[C@H](C(=O)N[C@H](C(=O)O)c5cc(O)c(CNCCO[C@@H]6O[C@H](CO)[C@@H](O)[C@H](O)[C@H]6O)c(O)c5-c5cc3ccc5O)[C@H](O)c3ccc(c(Cl)c3)O4)O[C@H](CO)[C@@H](O)[C@@H]2O)O[C@@H](C)[C@H]1O
Staphylococcus aureus [1]
  MIC90: 16 mg/L (≈ 8.57 µM)
Staphylococcus aureus [2]
  MIC90: 4 mg/L (≈ 2.14 µM)

## CN[C@H](CC(C)C)C(=O)N[C@H]1C(=O)N[C@@H](CC(N)=O)C(=O)N[C@H]2C(=O)N[C@H]3C(=O)N[C@H](C(=O)N[C@H](C(=O)O)c4cc(O)c(CNCCO)c(O)c4-c4cc3ccc4O)[C@H](O)c3ccc(c(Cl)c3)Oc3cc2cc(c3O[C@@H]2O[C@H](CO)[C@@H](O)[C@H](O)[C@H]2O[C@H]2C[C@](C)(NCc3ccc(-c4ccncc4)cc3)[C@H](O)[C@H](C)O2)Oc2ccc(cc2Cl)[C@H]1O
Staphylococcus aureus [1]
  MIC90: 2 mg/L (≈ 1.18 µM)
Staphylococcus aureus [2]
  MIC90: 0.5 mg/L (≈ 0.296 µM)

## CN[C@H](CC(C)C)C(=O)N[C@H]1C(=O)N[C@@H](CC(N)=O)C(=O)N[C@H]2C(=O)N[C@H]3C(=O)N[C@H](C(=O)N[C@H](C(=O)O)c4cc(O)c(CN[C@H]5C(O)O[C@H](CO)[C@H](O)[C@@H]5O)c(O)c4-c4cc3ccc4O)[C@H](O)c3ccc(c(Cl)c3)Oc3cc2cc(c3O[C@@H]2O[C@H](CO)[C@@H](O)[C@H](O)[C@H]2O[C@H]2C[C@](C)(NCc3ccc(C#C[Si](C)(C)C)cc3)[C@H](O)[C@H](C)O2)Oc2ccc(cc2Cl)[C@H]1O (some centres undefined)
Staphylococcus aureus [1]
  MIC90: 2 mg/L (≈ 1.09 µM)
Staphylococcus aureus [2]
  MIC90: 0.5 mg/L (≈ 0.274 µM)

## CN[C@H](CC(C)C)C(=O)N[C@H]1C(=O)N[C@@H](CC(N)=O)C(=O)N[C@H]2C(=O)N[C@H]3C(=O)N[C@H](C(=O)N[C@H](C(=O)O)c4cc(O)c(CNCCCNC(=O)[C@H](O)[C@@H](O)[C@H](O)[C@H](O)CO)c(O)c4-c4cc3ccc4O)[C@H](O)c3ccc(c(Cl)c3)Oc3cc2cc(c3O[C@@H]2O[C@H](CO)[C@@H](O)[C@H](O)[C@H]2O[C@H]2C[C@](C)(NCc3ccc4ccccc4c3)[C@H](O)[C@H](C)O2)Oc2ccc(cc2Cl)[C@H]1O
Staphylococcus aureus [1]
  MIC90: 4 mg/L (≈ 2.16 µM)
Staphylococcus aureus [2]
  MIC90: 1 mg/L (≈ 0.539 µM)

## CCc1ccc(CN[C@@]2(C)C[C@H](O[C@H]3[C@H](Oc4c5cc6cc4Oc4ccc(cc4Cl)[C@@H](O)[C@@H](NC(=O)[C@@H](CC(C)C)NC)C(=O)N[C@@H](CC(N)=O)C(=O)N[C@H]6C(=O)N[C@H]4C(=O)N[C@H](C(=O)N[C@H](C(=O)O)c6cc(O)c(CNCCCNC(=O)[C@H](O)[C@@H](O)[C@H](O)[C@H](O)CO)c(O)c6-c6cc4ccc6O)[C@H](O)c4ccc(c(Cl)c4)O5)O[C@H](CO)[C@@H](O)[C@@H]3O)O[C@@H](C)[C@H]2O)cc1
Staphylococcus aureus [1]
  MIC90: 8 mg/L (≈ 4.37 µM)
Staphylococcus aureus [2]
  MIC90: 4 mg/L (≈ 2.18 µM)

## CCCCCCCCCCNCCN[C@@]1(C)C[C@H](O[C@H]2[C@H](Oc3c4cc5cc3Oc3ccc(cc3Cl)[C@@H](O)[C@@H](NC(=O)[C@@H](CC(C)C)NC)C(=O)N[C@@H](CC(N)=O)C(=O)N[C@H]5C(=O)N[C@H]3C(=O)N[C@H](C(=O)N[C@H](C(=O)O)c5cc(O)c(CNCCO[C@H]6O[C@H](CO)[C@@H](O)[C@H](O)[C@@H]6O)c(O)c5-c5cc3ccc5O)[C@H](O)c3ccc(c(Cl)c3)O4)O[C@H](CO)[C@@H](O)[C@@H]2O)O[C@@H](C)[C@H]1O
Staphylococcus aureus [1]
  MIC90: 2 mg/L (≈ 1.07 µM)
Staphylococcus aureus [2]
  MIC90: 1 mg/L (≈ 0.535 µM)
